TDP2 inh = TDP2 (human) inhibition, absorbance primary screen; AID 720702; inhibition, % at 12.8 µM; actives 0.34% (n = 370,000); recombinant TDP2, T5PNP hydrolysis, p-nitrophenol absorbance 415 nm;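 active means inhibition above the mean of all tested compounds plus 3 SD, set per campaign, cut at about 25% in these data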;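 further: 0% = DMSO with enzyme and 100% = buffer with substrate but no TDP2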
Target sequence (O95551 whole entry, looked up): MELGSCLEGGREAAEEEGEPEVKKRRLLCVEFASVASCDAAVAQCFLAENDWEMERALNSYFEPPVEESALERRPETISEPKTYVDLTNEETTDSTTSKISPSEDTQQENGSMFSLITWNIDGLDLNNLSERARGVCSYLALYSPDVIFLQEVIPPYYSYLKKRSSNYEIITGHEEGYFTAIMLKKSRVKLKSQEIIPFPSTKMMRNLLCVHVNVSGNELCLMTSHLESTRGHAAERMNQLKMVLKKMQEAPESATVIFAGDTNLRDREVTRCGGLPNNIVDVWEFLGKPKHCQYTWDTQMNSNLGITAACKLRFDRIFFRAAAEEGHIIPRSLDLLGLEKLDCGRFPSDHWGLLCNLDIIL
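Incubation: 2 h at 37 °C; Test system: recombinant human TDP2; Quantity: enzyme 120 nM; Read-out basis: percent inhibition; Medium: 50 mM Tris-HCl pH 7.5 with Mg2+, KCl, DTT, BSA; Repeats: single replicate; Compound: 12.8 µM single point, 1% DMSO; Signal: epi absorbance; Reagent: 5 mM T5PNP chromogenic substrate; Benchmarks: no-enzyme high, DMSO-plus-enzyme low.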
NSD2 inh = NSD2 (human) methyltransferase inhibition. NSD2 peptide methylation, AlphaScreen, 120 min. AID 743445. inhibition, % at 12.5 µM. actives 0.54% (n = 310,000); in the data active means inhibition above about 50%
MBD2 DNA inh = blocks human MBD2 binding to methylated DNA; actives 0.31% (n = 370,000); inhibition, % at 4.4 µM; Q9UBB5; AID 686964; TR-FRET, MBD2 binding to methylated oligonucleotide; in the data active means inhibition above about 13%
LEDGF integ inh = blocks HIV-1 LEDGF/p75-dependent DNA integration | TR-FRET IN-LEDGF/p75 DNA integration, Eu/Cy5 | inhibition, % at 3.7 µM | actives 0.64% (n = 370,000) | AID 743269;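 active means inhibition above the screen-wide mean plus 3 SD, cut at about 13% in these data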;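 further: signal is the Cy5 over europium emission ratio at 671 and 618 nm; 0% = plate median of compound wells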
UHRF1 binding = blocks human UHRF1 binding to methylated DNA; Q96T88; UHRF1 binding to methylated oligo, TR-FRET; inhibition, % at 4.4 µM; actives 0.75% (n = 370,000); AID 687016;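 further: UHRF1 SRA domain binding a hemimethylated CpG hairpin DNA probe; 0% = median of test compound wells and 100% = reference inhibitor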
CASP6 VEID inh = inhibitors of human caspase-6; actives 0.53% (n = 350,000); AID 686996; purified caspase-6, Z-VEID-R110 cleavage fluorescence; P55212; inhibition, % at 12.5 µM;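 active means mean inhibition across replicates at least about 35%, with every replicate also reaching that limit, limit read from the data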;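 further: 0% = median of neutral control wells and 100% = no fluorescence left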
UHRF1 DNA bind = UHRF1 methyl-oligo binding inhibition as MBD2 counter-screen; shares compounds with MBD2 DNA inh; inhibition, % at 4.4 µM; UHRF1 binding to methylated oligonucleotide, TR-FRET; actives 25% (n = 1,000); AID 720530;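 further: UHRF1 SRA domain binding a labeled hemimethylated CpG hairpin DNA; 0% = vehicle only and 100% = reference inhibitor with vehicle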
MBD2 DBD conf = MBD2-DBD methyl-DNA binding inhibition, TR-FRET confirmation. shares compounds with MBD2 DNA inh. actives 26% (n = 1,000). inhibition, % at 4.4 µM. TR-FRET MBD2-DBD binding to methylated oligonucleotide; in the data active means inhibition above about 14%
Starred values were filed as active, the others as inactive. Only some compounds are listed: those with a hit (about 1.9% of all), similar ones and a draw of the others. Unless noted, no stated cut-off is given here; in the data, active means inhibition above about 21%; inactive means the rest.

How did CN(C)CC#Cc1ccc([C@@H]2[C@H](CO)N3CCCCN(C(=O)C4CC4)C[C@@H]23)cc1 do in these assays?
CASP6 VEID inh: 2

What do the screens show for `CCOC(=O)[C@]12CCC=C1N(Cc1ccco1)C(=O)[C@H](CC(=O)N1CCC(c3ccccc3)CC1)C2`?
TDP2 inh: -5; MBD2 DNA inh: 15*; LEDGF integ inh: -1; UHRF1 binding: 10; CASP6 VEID inh: 9; UHRF1 DNA bind: 7; MBD2 DBD conf: 10

Results for C[C@H](CO)N1C[C@H](C)[C@H](CN(C)C(=O)[C@@H]2CCCN2C)OCc2ccccc2-c2c(n(C)c3ccccc23)C1=O ?
CASP6 VEID inh: 0

What do the screens show for `Cc1c(Cl)c(C(F)F)nn1CC(=O)NC1C(=O)N2C(C(=O)O)=C(CSc3nnnn3C)CSC12` (stereo not drawn)?
TDP2 inh: -3; NSD2 inh: 5; MBD2 DNA inh: 0; LEDGF integ inh: 1; UHRF1 binding: 2; CASP6 VEID inh: 38*

What do the screens show for `Cc1noc(C)c1NC(=O)N(C)C[C@H]1Oc2ncc(C#CC3CCCCC3)cc2C(=O)N([C@@H](C)CO)C[C@H]1C`?
CASP6 VEID inh: -3

How did C/C=C/c1ccc(OCCN2CCc3ccccc3C2)c(OC)c1 do in these assays?
TDP2 inh: 6; NSD2 inh: 5; MBD2 DNA inh: -4; LEDGF integ inh: 1; UHRF1 binding: 2; CASP6 VEID inh: -5

What do the screens show for `COc1cccc(C(=O)Nc2ccc(Oc3cccc(C(F)(F)F)c3)nc2)c1`?
TDP2 inh: 5; NSD2 inh: -2; MBD2 DNA inh: 14*; LEDGF integ inh: 4; UHRF1 binding: 0; CASP6 VEID inh: -2; UHRF1 DNA bind: 5; MBD2 DBD conf: 0

What do the screens show for `CCCn1c(CCl)nc2cc(S(=O)(=O)N3CCOCC3)ccc21`?
TDP2 inh: 0; NSD2 inh: -1; MBD2 DNA inh: 4; LEDGF integ inh: -1; UHRF1 binding: -2; CASP6 VEID inh: 0

Results for CC(C)(C)c1ccc(S(=O)(=O)NCC2CCN(C(=O)C(=O)c3cccs3)CC2)cc1 ?
TDP2 inh: 10; NSD2 inh: 0; MBD2 DNA inh: 1; LEDGF integ inh: -2; UHRF1 binding: 0; CASP6 VEID inh: 4

Results for Cc1sc(NC(=O)C2=COCCO2)nc1-c1ccc(F)cc1 ?
TDP2 inh: -2; NSD2 inh: 1; MBD2 DNA inh: 4; LEDGF integ inh: -7; UHRF1 binding: 5; CASP6 VEID inh: 1

Results for Cc1c(CC(=O)O)c(=O)oc2c(C)c3occ(-c4ccc(Br)cc4)c3cc12 ?
TDP2 inh: 15; NSD2 inh: 4; MBD2 DNA inh: 30*; LEDGF integ inh: 3; UHRF1 binding: 1; CASP6 VEID inh: 5; UHRF1 DNA bind: 0; MBD2 DBD conf: 3

How did COc1ccc(Cc2nnc(NC(=O)C3CCCO3)s2)cc1 (stereo not drawn) do in these assays?
TDP2 inh: -15; NSD2 inh: -8; MBD2 DNA inh: 15*; LEDGF integ inh: -1; UHRF1 binding: -2; UHRF1 DNA bind: 12; MBD2 DBD conf: 4

How did CCN(CC)C(=O)c1ccc2sc([C@H]3C[C@H](O)[C@@H](CO)O3)nc2c1 do in these assays?
TDP2 inh: 5; MBD2 DNA inh: 21*; LEDGF integ inh: -5; UHRF1 binding: 3; CASP6 VEID inh: 1; UHRF1 DNA bind: 5; MBD2 DBD conf: 2

How did Cc1cc(C)c2nc3sc(=Cc4ccc(-c5ccccc5C(=O)O)o4)c(=O)n3c2c1 do in these assays?
TDP2 inh: -1; MBD2 DNA inh: 7; LEDGF integ inh: 9; UHRF1 binding: 24*

What do the screens show for `C[C@@H]1CN([C@H](C)CO)C(=O)c2cc(/C=C/c3ccccc3)cnc2O[C@@H]1CN(C)Cc1ccccc1F`?
CASP6 VEID inh: 1
